Assay results reported in ChEMBL document CHEMBL1154841, “Cytotoxic triterpene dilactones from the stems of Kadsura ananosma” (J Nat Prod, 2010).

Experiments:
Format in all cases: functional, cell-based
HL-60 = assay: Cytotoxicity against human HL60 cells after 48 hrs by MTT assay; conditions: HL-60, 48 h
Outline: (§1)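 Cells grown in RPMI-1640 or DMEM with 10% fetal bovine serum, 37 °C, 5% CO2. Seeded at 1 × 10^5 cells/mL; adherent lines attached 12 h before dosing, suspension cells (HL-60) seeded at dosing. Compound given at various concentrations in triplicate for 48 h; 10-hydroxycamptothecin positive control. MTT 4 h at 37 °C, lysis in 20% SDS-50% DMF, formazan read at 595 nm.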

SMMC-7721 = assay: Cytotoxicity against of human SMMC7721 cells after 48 hrs by MTT assay; conditions: SMMC-7721, 48 h; outline: as §1
A549 = assay: Cytotoxicity against human A549 cells after 48 hrs by MTT assay; conditions: A549, 48 h; outline: as §1
PANC-1 = assay: Cytotoxicity against human PANC1 cells after 48 hrs by MTT assay; conditions: PANC-1, 48 h; outline: as §1
SK-BR-3 = assay: Cytotoxicity against human SK-BR-3 cells after 48 hrs by MTT assay; conditions: SK-BR-3, 48 h; outline: as §1

`C=C1C([C@@H](C)[C@H]2CC=C(C)C(=O)O2)=CC[C@]2(C)[C@H]1C[C@]1(O)C=C3C=CC(=O)OC(C)(C)[C@@H]3[C@H](O)C[C@@H]21` [LONGIPEDLACTONE F] showed an IC50 (HL-60) of 2.3 µM, an IC50 (SMMC-7721) of over 10 µM and an IC50 (A549) of over 10 µM. For the same compound, the IC50 (PANC-1) was 8.8 µM and the IC50 (SK-BR-3) was 7.4 µM.
`C=C1C([C@@H](C)[C@H]2CC=C(C)C(=O)O2)=CC[C@]2(C)[C@H]1C[C@]1(O)C=C3C=CC(=O)OC(C)(C)[C@@H]3[C@H](OC(C)=O)C[C@@H]21` [LOGIPEDLACTONE J] gave an IC50 (HL-60) of 2 µM, an IC50 (SMMC-7721) of over 10 µM and an IC50 (A549) of over 10 µM. For the same compound, the IC50 (PANC-1) was 5.3 µM and the IC50 (SK-BR-3) was 2.8 µM.
`C=C1[C@@H]2C[C@]3(O)[C@H]4O[C@]45C=CC(=O)OC(C)(C)[C@@H]5[C@H](OC(C)=O)C[C@H]3[C@]2(C)CC[C@@]1(O)[C@@H](C)[C@H]1CC=C(C)C(=O)O1` [LONGIPEDLACTONE P] gave an IC50 (HL-60) of over 10 µM, an IC50 (SMMC-7721) of over 10 µM and an IC50 (A549) of over 10 µM. It also gave an IC50 (PANC-1) of over 10 µM and an IC50 (SK-BR-3) of over 10 µM.
`C=C1[C@H]([C@@H](C)[C@H]2CC=C(C)C(=O)O2)CC[C@]2(C)[C@H]1C[C@]1(O)C=C3C=CC(=O)OC(C)(C)[C@@H]3[C@H](OC(C)=O)C[C@@H]21` [LONGIPEDLACTONE L] was tested, and the IC50 (HL-60) was 7.3 µM, the IC50 (SMMC-7721) was over 10 µM and the IC50 (A549) was over 10 µM. The IC50 (PANC-1) was over 10 µM and the IC50 (SK-BR-3) was over 10 µM.
Work on `C=C1[C@@H]2C[C@]3(O)C=C4C=CC(=O)OC(C)(C)[C@@H]4[C@H](OC(C)=O)C[C@H]3[C@]2(C)CC[C@@]1(O)[C@@H](C)[C@H]1CC=C(C)C(=O)O1` [LONGIPEDLACTONE M] yielded an IC50 (HL-60) of 4.1 µM, an IC50 (SMMC-7721) of over 10 µM and an IC50 (A549) of over 10 µM. It also gave an IC50 (PANC-1) of over 10 µM and an IC50 (SK-BR-3) of over 10 µM.
`C=C1C([C@@H](C)[C@H]2CC=C(C)C(=O)O2)=CC[C@]2(C)[C@H]1C[C@]1(O)[C@H]3O[C@]34C=CC(=O)OC(C)(C)[C@@H]4[C@H](O)C[C@@H]21` [LONGIPEDLACTONE G] was tested, and the IC50 (HL-60) was over 10 µM, the IC50 (SMMC-7721) was over 10 µM and the IC50 (A549) was over 10 µM. The IC50 (PANC-1) was over 10 µM and the IC50 (SK-BR-3) was over 10 µM.
`C=C1[C@H]([C@@H](C)[C@H]2CC=C(C)C(=O)O2)CC[C@@]2(C)[C@@H]3C[C@@H](OC(C)=O)[C@H]4C(C)(C)OC(=O)C[C@H]5OO[C@]3(C[C@@H]12)C[C@]54O` [LONGIPEDLACTONE K] showed an IC50 (HL-60) of over 10 µM, an IC50 (SMMC-7721) of over 10 µM and an IC50 (A549) of over 10 µM. It also gave an IC50 (PANC-1) of over 10 µM and an IC50 (SK-BR-3) of over 10 µM.
Work on `C=C1C([C@@H](C)[C@H]2CC=C(C)C(=O)O2)=CC[C@]2(C)[C@H]1C[C@]1(O)C=C3C=CC(=O)OC(C)(C)[C@@H]3CC[C@@H]21` [LONGIPEDLACTONE A] yielded an IC50 (HL-60) of 3.5 µM, an IC50 (SMMC-7721) of over 10 µM and an IC50 (A549) of over 10 µM. For the same compound, the IC50 (PANC-1) was over 10 µM and the IC50 (SK-BR-3) was over 10 µM.
Work on `C=C1C([C@@H](C)[C@H]2CC=C(C)C(=O)O2)=CC[C@]2(C)[C@H]1C[C@]1(O)[C@H]3O[C@]34C=CC(=O)OC(C)(C)[C@@H]4CC[C@@H]21` [LONGIPEDLACTONE D] yielded an IC50 (HL-60) of over 10 µM, an IC50 (SMMC-7721) of over 10 µM and an IC50 (A549) of over 10 µM. For the same compound, the IC50 (PANC-1) was over 10 µM and the IC50 (SK-BR-3) was over 10 µM.
In the case of `C=C1[C@@H]2C[C@]3(O)[C@H]4O[C@]45C=CC(=O)OC(C)(C)[C@@H]5[C@H](O)C[C@H]3[C@]2(C)CC[C@@]1(O)[C@@H](C)[C@H]1CC=C(C)C(=O)O1` [LONGIPEDLACTONE I], the IC50 (HL-60) is reported as over 10 µM, the IC50 (SMMC-7721) is reported as over 10 µM and the IC50 (A549) is reported as over 10 µM. The IC50 (PANC-1) was over 10 µM and the IC50 (SK-BR-3) was over 10 µM.
`C=C1C([C@@H](C)[C@H]2CC=C(C)C(=O)O2)=CC[C@]2(C)[C@H]1C[C@]1(O)[C@H]3O[C@]34C=CC(=O)OC(C)(C)[C@@H]4[C@H](OC(C)=O)C[C@@H]21` [LONGIPEDLACTONE N] showed an IC50 (HL-60) of over 10 µM, an IC50 (SMMC-7721) of over 10 µM and an IC50 (A549) of over 10 µM. The IC50 (PANC-1) was over 10 µM and the IC50 (SK-BR-3) was over 10 µM.
